# Active and inactive are the calls of the source. The calls are words filed in the database; no cut-off is given here.
# Key:
# Rattus norvegicus [1] = test: Reversal of FCA-induced hypersensitivity in rat chronic joint pain model at 20 mg/kg, po after 1 to 6 hrs; type: functional, organism-based; parameters: dose 20 mg/kg
# Method in brief: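 Chronic joint pain model in rat. Hypersensitivity was induced by intra-articular FCA, and oral dosing at 20 mg/kg began 13 days post FCA. Response was assessed at 1, 3 and 6 h post-dose. Celecoxib at 30 mg/kg po served as comparator.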
# MDCK = test: Efflux ratio of permeability from apical to basolateral side over basolateral to apical side in MDCK cells expressing MDR; type: ADME, cell-based, Canis lupus familiaris; details: dog
# [2] = Lipophilicity, log D of the compound at pH 7.4; type: physicochemical; details: buffer
# [3] = Ratio of drug level in brain to plasma in rat chronic joint pain model at 20 mg/kg, po after 1 hr; type: ADME, organism-based; parameters: dose 20 mg/kg, route oral; details: brain and plasma, read-out: BBR
# [4] = Drug level in rat chronic joint pain model blood at 20 mg/kg, po after 1 hr; type: ADME, organism-based; parameters: dose 20 mg/kg, route oral; details: read-out: Drug uptake
# Method in brief: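 In the rat chronic joint pain model, blood concentrations were measured 1.0 h after a 20 mg/kg oral dose.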
# [5] = Cmax in rat at 3 mg/kg, po; type: ADME, organism-based; parameters: dose 3 mg/kg, route oral; details: in vivo
# [6] = Half life in rat at 3 mg/kg, po; type: ADME, organism-based; parameters: dose 3 mg/kg, route oral; details: in vivo
# P2X purinoceptor 7 [7] = biological target: T1, P2X purinoceptor 7 (Rattus norvegicus, UniProt Q64663); test: Antagonist activity at rat recombinant P2X7 receptor; type: functional
# T1 sequence (Q64663 whole entry): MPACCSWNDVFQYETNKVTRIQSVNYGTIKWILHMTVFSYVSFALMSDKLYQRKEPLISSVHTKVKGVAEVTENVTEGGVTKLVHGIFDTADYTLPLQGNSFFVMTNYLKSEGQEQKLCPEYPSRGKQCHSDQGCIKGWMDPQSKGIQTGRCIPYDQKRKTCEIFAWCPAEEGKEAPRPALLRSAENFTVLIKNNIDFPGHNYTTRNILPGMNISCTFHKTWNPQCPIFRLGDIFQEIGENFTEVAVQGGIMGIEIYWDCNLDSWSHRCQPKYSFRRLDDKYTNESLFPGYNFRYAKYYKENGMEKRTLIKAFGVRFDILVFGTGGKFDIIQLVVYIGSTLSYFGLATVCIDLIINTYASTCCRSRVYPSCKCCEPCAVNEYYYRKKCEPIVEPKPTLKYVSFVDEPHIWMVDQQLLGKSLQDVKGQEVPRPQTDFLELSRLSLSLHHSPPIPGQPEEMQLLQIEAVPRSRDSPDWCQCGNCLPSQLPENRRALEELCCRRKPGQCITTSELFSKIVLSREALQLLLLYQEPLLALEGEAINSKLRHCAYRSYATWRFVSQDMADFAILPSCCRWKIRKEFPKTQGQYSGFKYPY
# [8] = Clearance in rat at 3 mg/kg, po; type: ADME, organism-based; parameters: dose 3 mg/kg, route oral; details: in vivo
# P2X purinoceptor 7 [9] = biological target: T2, P2X purinoceptor 7 (Homo sapiens, UniProt Q99572); test: Antagonist activity at human recombinant P2X7 receptor expressed in HEK293 cells by ethidium accumulation assay; type: functional, cell-based
# T2 sequence (Q99572 whole entry): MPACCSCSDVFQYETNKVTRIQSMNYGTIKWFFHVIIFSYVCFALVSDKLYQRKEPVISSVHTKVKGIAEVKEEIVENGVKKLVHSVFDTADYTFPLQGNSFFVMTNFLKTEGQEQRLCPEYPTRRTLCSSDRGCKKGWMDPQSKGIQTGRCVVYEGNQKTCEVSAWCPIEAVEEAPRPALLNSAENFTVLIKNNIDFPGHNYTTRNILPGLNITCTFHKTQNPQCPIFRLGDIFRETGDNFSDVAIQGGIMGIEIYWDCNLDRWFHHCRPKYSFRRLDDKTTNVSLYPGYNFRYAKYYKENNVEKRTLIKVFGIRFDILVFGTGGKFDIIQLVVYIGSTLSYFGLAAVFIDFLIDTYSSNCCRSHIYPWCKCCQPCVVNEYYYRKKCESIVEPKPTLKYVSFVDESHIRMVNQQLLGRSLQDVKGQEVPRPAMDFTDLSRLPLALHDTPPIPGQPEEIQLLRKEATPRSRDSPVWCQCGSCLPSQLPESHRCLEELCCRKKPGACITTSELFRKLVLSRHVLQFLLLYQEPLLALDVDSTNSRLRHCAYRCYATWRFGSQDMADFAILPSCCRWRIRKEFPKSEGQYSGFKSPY
# Method in brief: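 Ethidium accumulation read-out: ATP activation of the receptor opens a large pore, and uptake of ethidium bromide dye into the cells is measured by fluorescence.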
# [10] = Clearance in rat blood at 1 mg/kg, iv and 3 mg/kg, po; type: ADME, organism-based
# Method in brief: (§1)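 Cross-species pharmacokinetics (rat, dog, monkey), n = 3 per species. Parameters were derived from 1 mg/kg iv or 3 mg/kg po profiles: blood clearance, Vss, half-life and oral bioavailability.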
# [11] = Clearance in dog blood at 1 mg/kg, iv and 3 mg/kg, po; type: ADME, organism-based, Canis lupus familiaris; method in brief: as §1
# [12] = Solubility of the compound in FeSSIF; type: physicochemical
# [13] = Half life in rat blood at 1 mg/kg, iv; type: ADME, organism-based; parameters: dose 1 mg/kg, route intravenous
# [14] = Volume of distribution at steady state in monkey at 1 mg/kg, iv and 3 mg/kg, po; type: ADME, organism-based, Macaca mulatta; details: rhesus monkey, in vivo, read-out: Vdss; method in brief: as §1
# [15] = Volume of distribution at steady state in dog at 1 mg/kg, iv and 3 mg/kg, po; type: ADME, organism-based, Canis lupus familiaris; details: in vivo, read-out: Vdss; method in brief: as §1
# [16] = Oral bioavailability in dog at 1 mg/kg, iv and 3 mg/kg, po; type: ADME, organism-based, Canis lupus familiaris; details: in vivo; method in brief: as §1
# [17] = Half life in monkey at 1 mg/kg, iv and 3 mg/kg, po; type: ADME, organism-based, Macaca mulatta; details: rhesus monkey, in vivo; method in brief: as §1
# [18] = Protein binding in rat plasma; type: ADME, cell-free; details: read-out: PPB (converted)
# [19] = (§2) Clearance in rat blood at 1 mg/kg, iv; type: ADME, organism-based; parameters: dose 1 mg/kg, route intravenous; details: blood
# Method in brief: (§3)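 Rat blood clearance was determined after a single iv infusion at 1 mg/kg.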
# [20] = Half life in rat at 1 mg/kg, iv and 3 mg/kg, po; type: ADME, organism-based; details: in vivo; method in brief: as §1
# [21] = Oral bioavailability in rat at 1 mg/kg, iv and 3 mg/kg, po; type: ADME, organism-based; details: in vivo; method in brief: as §1
# [22] = Volume of distribution at steady state in rat at 1 mg/kg, iv and 3 mg/kg, po; type: ADME, organism-based; details: in vivo, read-out: Vdss; method in brief: as §1
# [23] = Clearance in monkey blood at 1 mg/kg, iv and 3 mg/kg, po; type: ADME, organism-based, Macaca mulatta; details: rhesus monkey; method in brief: as §1
# [24] = Half life in dog at 1 mg/kg, iv and 3 mg/kg, po; type: ADME, organism-based, Canis lupus familiaris; details: in vivo; method in brief: as §1
# [25] = Oral bioavailability in monkey at 1 mg/kg, iv and 3 mg/kg, po; type: ADME, organism-based, Macaca mulatta; details: rhesus monkey, in vivo; method in brief: as §1
# [26] = Metabolic stability in rat liver microsomes assessed as intrinsic clearance measured per gram of tissue; type: ADME, Microsome
# Rattus norvegicus [27] = test: as §2; type: ADME, organism-based; parameters: dose 1 mg/kg, route intravenous; details: in vivo; method in brief: as §3
smiles,measurement,setting,value
Cc1ncccc1N1C[C@@H](C(=O)NCc2ccc(Cl)cc2Cl)N(C)C1=O,Activity,Rattus norvegicus [1],inactive
same,Ratio,MDCK,4.9
same,logD,[2],2.2
same,Kp at 1 h,[3],< 0.1
same,concentration at 1 h,[4],16.8 µM
same,Cmax,[5],1070 ng/mL
same,half-life,[6],2.3 h
same,IC50,P2X purinoceptor 7 [7],63.1 nM
same,CL/F,[8],17 mL/min/kg
same,IC50,P2X purinoceptor 7 [9],10 nM
CN1C(=O)C(C)(C)C[C@H]1C(=O)NCc1cccc(C(F)(F)F)c1Cl,IC50,P2X purinoceptor 7 [9],25.1 nM
CN1C(=O)N(CCN2CCOCC2)C[C@H]1C(=O)NCc1cccc(C(F)(F)F)c1Cl,Ratio,MDCK,11.9
same,IC50,P2X purinoceptor 7 [9],25.1 nM
Cc1ncccc1N1C[C@@H](C(=O)NCc2cccc(C(F)(F)F)c2Cl)N(C)C1=O,Ratio,MDCK,4.4
same,IC50,P2X purinoceptor 7 [9],5.01 nM
Cc1cccc(N2C[C@@H](C(=O)NCc3cccc(C(F)(F)F)c3Cl)N(C)C2=O)n1,IC50,P2X purinoceptor 7 [9],79.4 nM
CN1CCC(N2C[C@@H](C(=O)NCc3cccc(C(F)(F)F)c3Cl)N(C)C2=O)CC1,Ratio,MDCK,3.2
same,IC50,P2X purinoceptor 7 [9],31.6 nM
CN1C(=O)NC[C@H]1C(=O)NCc1ccc(Cl)cc1Cl,clearance,[10],6 mL/min/kg
same,clearance,[11],2 mL/min/kg
same,solubility,[12],780 µg/mL
same,Activity,Rattus norvegicus [1],Active
same,half-life,[13],2.8 h
same,Vd,[14],1.2 L/kg
same,Vd,[15],0.8 L/kg
same,bioavailability,[16],100%
same,half-life,[17],2.9 h
same,Kp at 1 h,[3],0.3
same,fraction unbound,[18],0.35
same,concentration at 1 h,[4],56.4 µM
same,clearance,[19],6 mL/min/kg
same,half-life,[20],2.8 h
same,bioavailability,[21],100%
same,Vd,[22],1.3 L/kg
same,clearance,[23],7 mL/min/kg
same,half-life,[24],5.7 h
same,bioavailability,[25],99%
same,IC50,P2X purinoceptor 7 [9],10 nM
CN1C[C@@H](C(=O)NCc2ccc(Cl)cc2Cl)N(C)C1=O,CLint scaled,[26],< 0.5 mL/min/g
same,half-life,[13],0.6 h
same,clearance,Rattus norvegicus [27],30 mL/min/kg
same,IC50,P2X purinoceptor 7 [9],2 nM
CN1C[C@@H](C(=O)NCc2cccc(Cl)c2Cl)N(C)C1=O,half-life,[13],0.4 h
same,clearance,[19],49 mL/min/kg
same,IC50,P2X purinoceptor 7 [9],10 nM
CN1C(=O)NC[C@H]1C(=O)NCc1cccc(C(F)(F)F)c1Cl,Ratio,MDCK,2.1
same,IC50,P2X purinoceptor 7 [9],3.98 nM
Cc1cc(N2C[C@@H](C(=O)NCc3cccc(C(F)(F)F)c3Cl)N(C)C2=O)ccn1,Ratio,MDCK,1.9
same,IC50,P2X purinoceptor 7 [9],10 nM
CN1C(=O)OC[C@H]1C(=O)NCc1cccc(C(F)(F)F)c1Cl,IC50,P2X purinoceptor 7 [9],15.8 nM
CN1C(=O)N(c2cn(C)cn2)C[C@H]1C(=O)NCc1cccc(C(F)(F)F)c1Cl,IC50,P2X purinoceptor 7 [9],2.51 nM
CN1C(=O)NC[C@H]1C(=O)NCc1cccc(Cl)c1Cl,IC50,P2X purinoceptor 7 [9],25.1 nM
CN1C(=O)CC[C@H]1C(=O)NCc1cccc(C(F)(F)F)c1Cl [GSK1482160],clearance,[10],9 mL/min/kg
same,clearance,[11],14 mL/min/kg
same,Vd,[14],1.1 L/kg
same,Vd,[15],0.9 L/kg
same,bioavailability,[16],69%
same,half-life,[17],0.9 h
same,IC50,P2X purinoceptor 7 [7],251 nM
same,half-life,[20],1.5 h
same,Vd,[22],1 L/kg
same,clearance,[23],17 mL/min/kg
same,half-life,[24],0.7 h
same,bioavailability,[25],57%
CN1C(=O)COC[C@H]1C(=O)NCc1cccc(C(F)(F)F)c1Cl,IC50,P2X purinoceptor 7 [9],3.98 nM
CN1C(=O)C(F)(F)C[C@H]1C(=O)NCc1cccc(C(F)(F)F)c1Cl,IC50,P2X purinoceptor 7 [9],3.98 nM
CN1C(=O)N(c2nccn2C)C[C@H]1C(=O)NCc1cccc(C(F)(F)F)c1Cl,Ratio,MDCK,5.3
same,IC50,P2X purinoceptor 7 [9],3.98 nM
